{"data": "Results gathered from unrelated publications", "F11": "Coagulation factor XI (F11, Homo sapiens, UniProt P03951)", "A disintegrin and metalloproteinase with thrombospondin motifs 7": "A disintegrin and metalloproteinase with thrombospondin motifs 7 (Homo sapiens, UniProt Q9UKP4)", "HDAC5": "Histone deacetylase 5 (HDAC5, Homo sapiens, UniProt Q9UQL6)", "PDE1C": "Dual specificity calcium/calmodulin-dependent 3',5'-cyclic nucleotide phosphodiesterase 1C (PDE1C, Homo sapiens, UniProt Q14123)", "note": "Compare with care: the assays were run in different laboratories."}
{"Structure (SMILES)": "O=c1oc(-c2ccco2)nc2ccccc12", "target": "F11", "test": "enzyme activity, inhibitor, absorbance", "setting": "pH 7.4", "IC50": "> 50000 nM"}
{"Structure (SMILES)": "CCCC(=O)NCCCN1CCc2c([nH]c3ccc(Cl)cc23)C1", "target": "Sodium-dependent dopamine transporter (SLC6A3, Homo sapiens, UniProt Q01959, F155Y)", "test": "transporter uptake, inhibitor", "IC50": "18200 nM"}
{"Structure (SMILES)": "O=C1NC(=O)[C@](CNC(=O)c2cnn(-c3ccc(F)cc3)n2)(C2CC2)N1", "target": "A disintegrin and metalloproteinase with thrombospondin motifs 7", "test": "enzyme activity, inhibitor, FRET", "IC50": "25.6 nM"}
{"Structure (SMILES)": "O=C(/C=C/c1ccc(O)c2oc(-c3ccc(O)c(O)c3)cc12)O[C@H](Cc1ccc(O)c(O)c1)C(=O)O", "target": "YTH domain-containing family protein 2 (YTHDF2, Homo sapiens, UniProt Q9Y5A9)", "test": "ligand displacement, FP", "IC50": "6000 nM"}
{"Structure (SMILES)": "Cn1nccc1[C@]1(CNC(=O)c2ccc(Cl)c(F)c2-c2ccc(C(F)(F)F)cc2)NC(=O)NC1=O", "target": "A disintegrin and metalloproteinase with thrombospondin motifs 7", "test": "enzyme activity, inhibitor, FRET", "IC50": "3.2 nM"}
{"Structure (SMILES)": "O=C(NO)c1cncc(OS(=O)(=O)Oc2ccc3ccccc3c2)c1", "target": "HDAC5", "test": "enzyme activity, inhibitor, fluorescence", "IC50": "8200 nM"}
{"Structure (SMILES)": "Cn1nccc1[C@]1(CNC(=O)c2ccccc2-c2ccc(C(F)(F)F)cc2)NC(=O)NC1=O", "target": "A disintegrin and metalloproteinase with thrombospondin motifs 7", "test": "enzyme activity, inhibitor, FRET", "IC50": "12 nM"}
{"Structure (SMILES)": "Cc1cc2c(c(=O)[nH]1)C(=O)O/C2=C\\c1ccccc1OCC1CC1", "target": "PDE1C", "test": "enzyme activity, inhibitor, radiometric", "IC50": "190 nM"}
{"Structure (SMILES)": "COc1ccc(C[C@H]2COC(=O)[C@@H]2Cc2ccc(OCC(=O)Nc3ccc(C(=O)Nc4ccccc4N)cc3)c(OC)c2)cc1OC", "target": "HDAC5", "test": "enzyme activity, inhibitor", "IC50": "> 10000 nM"}
{"Structure (SMILES)": "CCOc1ccccc1/C=C1\\OC(=O)c2c1cc(C)[nH]c2=O", "target": "PDE1C", "test": "enzyme activity, inhibitor, radiometric", "IC50": "147 nM"}
{"Structure (SMILES)": "O=C(NO)c1cncc(OS(=O)(=O)Oc2ccc(-n3ccnc3)cc2)c1", "target": "HDAC5", "test": "enzyme activity, inhibitor, fluorescence", "IC50": "3560 nM"}
{"Structure (SMILES)": "Cc1cc2c(c(=O)[nH]1)C(=O)O/C2=C\\c1cc(F)ccc1OCCN1CCOCC1", "target": "PDE1C", "test": "enzyme activity, inhibitor, radiometric", "IC50": "31 nM"}
{"Structure (SMILES)": "O=c1oc(-c2cccnc2)nc2ccccc12", "target": "F11", "test": "enzyme activity, inhibitor, absorbance", "setting": "pH 7.4", "IC50": "> 50000 nM"}
{"Structure (SMILES)": "Cc1cc2c(c(=O)[nH]1)C(=O)O/C2=C\\c1ccc(F)cc1OC(C)C", "target": "PDE1C", "test": "enzyme activity, inhibitor, radiometric", "IC50": "709 nM"}
{"Structure (SMILES)": "Cn1nccc1[C@]1(CNC(=O)c2ccc(C(F)(F)F)c(F)c2-c2ccc(C(F)(F)F)cc2)NC(=O)NC1=O", "target": "A disintegrin and metalloproteinase with thrombospondin motifs 7", "test": "enzyme activity, inhibitor, FRET", "IC50": "9.5 nM"}
